Experimental findings from ChEMBL document CHEMBL2176883, “Aminopiperidine sulfonamide Cav2.2 channel inhibitors for the treatment of chronic pain” (J Med Chem, 2012) are described below.

SMILES strings stand for the structures. pIC50: −log10 of the molar value.

The target of data set [1] is T1, Voltage-dependent N-type calcium channel subunit alpha-1B (Homo sapiens, UniProt Q00975). Briefly: Inhibition of Cav2.2 expressed HEK293 cells assessed as inhibition of calcium flux at 1 uM by FLIPR assay. Format: cell-based. The method in brief:
(§1)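 Calcium influx was read with a calcium-sensitive dye on FLIPR Tetra in CBK cells expressing α1B-1, α2-δ and β3a with Kir2.3. Cells were preincubated with compound in 30 mM K+, then channels were opened by 1:1 addition of 140 mM K+ solution. Compounds were screened at 1 μM, then titrated over 10 points (0.001–30 μM) in quadruplicate, mean ± SD. Values are averages of n ≥ 3.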

The target of data set [2] is T2, hERG (Homo sapiens, UniProt Q12809). Nature of the data set: Displacement of [35S]-MK-0499 from human ERG at 10 uM. To be noted: probe [35S]-MK-0499. A digest of the protocol:
(§2)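 hERG binding was measured as displacement of 35S-labeled MK-0499 at single test concentrations.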
For orientation: In a radioligand displacement assay an active substance lowers the binding of a labelled ligand.

In data set [3] the target is T2, hERG. Briefly: Displacement of [35S]-MK-0499 from human ERG at 1 uM. As to conditions: probe [35S]-MK-0499. A digest of the protocol:
as §2

The target of data set [4] is T1, Voltage-dependent N-type calcium channel subunit alpha-1B. Briefly: Inhibition of Cav2.2 expressed HEK293 cells assessed as inhibition of calcium flux by FLIPR assay in presence of 30 mM of potassium. It is filed as cell-based. A digest of the protocol: as §1
A general note: Calcium assays in cells follow changes in intracellular calcium, usually with a dye or a luminescent sensor.

Data set [5] concerns the target T3, Cav1.2 (Homo sapiens, UniProt Q13936). Nature of the data set: Inhibition of Cav1.2 assessed as inhibition of calcium flux at 3 uM by cell based FLIPR assay. A digest of the protocol: (§3)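 Cav1.2 counterscreen using a related calcium-influx FLIPR assay, run as % inhibition at single concentrations or as a titration.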
Data set [6] has as its target T3, Cav1.2. Briefly: Inhibition of Cav1.2 assessed as inhibition of calcium flux at 1 uM by cell based FLIPR assay. A digest of the protocol: as §3
Data set [7] has as its system Mus musculus. Nature of the data set: Antinociceptive activity in Cav2.2 deficient mouse SNL neuropathic pain model assessed as reversal of mechanical allodynia at 30 mg/kg, po after 2 hrs. It is filed as functional. A digest of the protocol:
(§4)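 Cav2.2+/+ and Cav2.2−/− mice underwent spinal nerve ligation, then got a single 30 mg/kg oral dose. Mechanical allodynia was scored 2 h postdose.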

Data set [8] deals with Mus musculus. Briefly: Antinociceptive activity in Cav2.2 expressing wild type mouse SNL neuropathic pain model assessed as reversal of mechanical allodynia at 30 mg/kg, po after 2 hrs. Format: functional. A digest of the protocol: as §4
The nature of data set [9]: Plasma concentration in rat SNL neuropathic pain model at 10 mg/kg, po after 3.5 hrs. It is filed as ADME, organism-based. Further details: dose 10 mg/kg, route oral.
The subject of data set [10] is Rattus norvegicus. Briefly: Analgesic activity in rat SNL neuropathic pain model assessed as reversal of mechanical allodynia at 10 mg/kg, po after 3 hrs. It is filed as functional.
Data set [11] deals with Rattus norvegicus. Nature of the data set: Analgesic activity in rat SNL neuropathic pain model assessed as reversal of mechanical allodynia at 10 mg/kg, po after 1 hr. It is filed as functional.
Data set [12] deals with Rattus norvegicus. Nature of the data set: Antinociceptive activity in rat assessed as reversal of complete Freund's adjuvant-induced pain at 30 mg/kg, po after 3 hrs. It is filed as functional. The method in brief:
(§5)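 In the rat CFA inflammatory pain model, compound was given orally at 30 mg/kg and allodynia was read at 1 and 3 h postdose. Average % reversal = (postdose − predose)/(preinjury − predose) for each rat, n = 6. Plasma exposure at 3 h was measured in satellite rats (n = 2).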

Data set [13] concerns Rattus norvegicus. Briefly: Antinociceptive activity in rat assessed as reversal of complete Freund's adjuvant-induced pain at 30 mg/kg, po after 1 hr. It is filed as functional. A digest of the protocol: as §5
For data set [14], the system named is Rattus norvegicus. Nature of the data set: Antinociceptive activity in rat assessed as reversal of complete Freund's adjuvant-induced pain at 3 mg/kg, iv after 3 hrs. It is filed as functional.
The test system of data set [15] is Rattus norvegicus. Nature of the data set: Antinociceptive activity in rat assessed as reversal of complete Freund's adjuvant-induced pain at 3 mg/kg, iv after 1 hr. Format: functional.
Data set [16] can be described thus: Half life in rat at 3 mg/kg, po and 1 mg/kg, iv. Format: ADME, organism-based. To be noted: in vivo. A digest of the protocol:
(§6)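 Rat pharmacokinetics from iv and po arms: 0.6 mg/kg iv with 1.8 mg/kg po, or 1 mg/kg iv with 3 mg/kg po. AUC was normalized to po dose (μM·h·kg/mg). Clearance (mL/min/kg) and half-life come from the iv arm, and F% is oral bioavailability.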

A short description of data set [17]: Plasma clearance in rat at 3 mg/kg, po and 1 mg/kg, iv. Format: ADME, organism-based. A digest of the protocol:
as §6

In data set [18] the test system is Rattus norvegicus. Nature of the data set: Dose normalized AUC in rat at 1.8 mg/kg, po and 0.6 mg/kg, iv. It is filed as ADME, organism-based. To be noted: in vivo. A digest of the protocol:
as §6

Data set [19] is described as follows: Oral bioavailability in rat at 3 mg/kg. It is filed as ADME, organism-based. As to conditions: in vivo. The method in brief:
as §6

A short description of data set [20]: Metabolic stability in rat liver microsomes assessed as compound remaining at 1 uM after 1 hr. Format: ADME, Microsome. As to conditions: read-out: Stability. The method in brief:
(§7)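 Compound at 1 μM was incubated with human or rat liver microsomes (1 mg/mL) for 1 h, and the percentage of parent remaining was determined.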
On the technique in general: Liver microsomes are vesicles of endoplasmic reticulum, rich in cytochrome P450 enzymes.

Data set [21] can be described thus: Metabolic stability in human liver microsomes assessed as compound remaining at 1 uM after 1 hr. Format: ADME, Microsome. As to conditions: read-out: Stability. A digest of the protocol:
as §7

T2 sequence (Q12809 whole entry): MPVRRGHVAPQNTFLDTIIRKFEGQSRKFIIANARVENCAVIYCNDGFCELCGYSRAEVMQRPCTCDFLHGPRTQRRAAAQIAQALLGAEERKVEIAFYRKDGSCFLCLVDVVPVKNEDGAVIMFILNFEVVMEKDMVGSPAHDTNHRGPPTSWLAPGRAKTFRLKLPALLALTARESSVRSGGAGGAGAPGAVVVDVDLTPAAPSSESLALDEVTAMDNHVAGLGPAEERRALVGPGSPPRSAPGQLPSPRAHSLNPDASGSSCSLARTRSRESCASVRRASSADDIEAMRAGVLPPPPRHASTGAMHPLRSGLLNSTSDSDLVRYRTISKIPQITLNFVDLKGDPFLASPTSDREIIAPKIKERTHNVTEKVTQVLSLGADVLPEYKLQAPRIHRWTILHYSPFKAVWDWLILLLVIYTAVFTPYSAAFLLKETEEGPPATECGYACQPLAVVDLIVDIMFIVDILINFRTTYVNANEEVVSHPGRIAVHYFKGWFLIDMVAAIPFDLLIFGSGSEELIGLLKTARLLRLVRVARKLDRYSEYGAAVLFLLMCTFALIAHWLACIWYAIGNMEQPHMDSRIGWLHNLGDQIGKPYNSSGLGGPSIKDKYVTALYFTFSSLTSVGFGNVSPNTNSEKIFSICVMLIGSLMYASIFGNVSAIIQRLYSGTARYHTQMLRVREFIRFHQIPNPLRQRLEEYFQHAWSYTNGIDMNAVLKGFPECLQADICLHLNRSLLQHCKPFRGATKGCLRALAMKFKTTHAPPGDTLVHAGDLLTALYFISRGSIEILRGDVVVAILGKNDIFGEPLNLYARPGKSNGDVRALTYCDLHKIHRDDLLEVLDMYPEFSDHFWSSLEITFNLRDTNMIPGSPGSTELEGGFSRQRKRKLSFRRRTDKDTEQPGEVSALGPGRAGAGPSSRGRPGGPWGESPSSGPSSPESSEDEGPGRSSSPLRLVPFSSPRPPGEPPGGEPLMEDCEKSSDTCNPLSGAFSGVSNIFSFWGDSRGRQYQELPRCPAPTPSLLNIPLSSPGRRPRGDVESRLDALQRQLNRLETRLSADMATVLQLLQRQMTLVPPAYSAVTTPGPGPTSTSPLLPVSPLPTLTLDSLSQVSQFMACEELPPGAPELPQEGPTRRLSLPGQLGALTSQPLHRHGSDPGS
T3 sequence (Q13936 whole entry): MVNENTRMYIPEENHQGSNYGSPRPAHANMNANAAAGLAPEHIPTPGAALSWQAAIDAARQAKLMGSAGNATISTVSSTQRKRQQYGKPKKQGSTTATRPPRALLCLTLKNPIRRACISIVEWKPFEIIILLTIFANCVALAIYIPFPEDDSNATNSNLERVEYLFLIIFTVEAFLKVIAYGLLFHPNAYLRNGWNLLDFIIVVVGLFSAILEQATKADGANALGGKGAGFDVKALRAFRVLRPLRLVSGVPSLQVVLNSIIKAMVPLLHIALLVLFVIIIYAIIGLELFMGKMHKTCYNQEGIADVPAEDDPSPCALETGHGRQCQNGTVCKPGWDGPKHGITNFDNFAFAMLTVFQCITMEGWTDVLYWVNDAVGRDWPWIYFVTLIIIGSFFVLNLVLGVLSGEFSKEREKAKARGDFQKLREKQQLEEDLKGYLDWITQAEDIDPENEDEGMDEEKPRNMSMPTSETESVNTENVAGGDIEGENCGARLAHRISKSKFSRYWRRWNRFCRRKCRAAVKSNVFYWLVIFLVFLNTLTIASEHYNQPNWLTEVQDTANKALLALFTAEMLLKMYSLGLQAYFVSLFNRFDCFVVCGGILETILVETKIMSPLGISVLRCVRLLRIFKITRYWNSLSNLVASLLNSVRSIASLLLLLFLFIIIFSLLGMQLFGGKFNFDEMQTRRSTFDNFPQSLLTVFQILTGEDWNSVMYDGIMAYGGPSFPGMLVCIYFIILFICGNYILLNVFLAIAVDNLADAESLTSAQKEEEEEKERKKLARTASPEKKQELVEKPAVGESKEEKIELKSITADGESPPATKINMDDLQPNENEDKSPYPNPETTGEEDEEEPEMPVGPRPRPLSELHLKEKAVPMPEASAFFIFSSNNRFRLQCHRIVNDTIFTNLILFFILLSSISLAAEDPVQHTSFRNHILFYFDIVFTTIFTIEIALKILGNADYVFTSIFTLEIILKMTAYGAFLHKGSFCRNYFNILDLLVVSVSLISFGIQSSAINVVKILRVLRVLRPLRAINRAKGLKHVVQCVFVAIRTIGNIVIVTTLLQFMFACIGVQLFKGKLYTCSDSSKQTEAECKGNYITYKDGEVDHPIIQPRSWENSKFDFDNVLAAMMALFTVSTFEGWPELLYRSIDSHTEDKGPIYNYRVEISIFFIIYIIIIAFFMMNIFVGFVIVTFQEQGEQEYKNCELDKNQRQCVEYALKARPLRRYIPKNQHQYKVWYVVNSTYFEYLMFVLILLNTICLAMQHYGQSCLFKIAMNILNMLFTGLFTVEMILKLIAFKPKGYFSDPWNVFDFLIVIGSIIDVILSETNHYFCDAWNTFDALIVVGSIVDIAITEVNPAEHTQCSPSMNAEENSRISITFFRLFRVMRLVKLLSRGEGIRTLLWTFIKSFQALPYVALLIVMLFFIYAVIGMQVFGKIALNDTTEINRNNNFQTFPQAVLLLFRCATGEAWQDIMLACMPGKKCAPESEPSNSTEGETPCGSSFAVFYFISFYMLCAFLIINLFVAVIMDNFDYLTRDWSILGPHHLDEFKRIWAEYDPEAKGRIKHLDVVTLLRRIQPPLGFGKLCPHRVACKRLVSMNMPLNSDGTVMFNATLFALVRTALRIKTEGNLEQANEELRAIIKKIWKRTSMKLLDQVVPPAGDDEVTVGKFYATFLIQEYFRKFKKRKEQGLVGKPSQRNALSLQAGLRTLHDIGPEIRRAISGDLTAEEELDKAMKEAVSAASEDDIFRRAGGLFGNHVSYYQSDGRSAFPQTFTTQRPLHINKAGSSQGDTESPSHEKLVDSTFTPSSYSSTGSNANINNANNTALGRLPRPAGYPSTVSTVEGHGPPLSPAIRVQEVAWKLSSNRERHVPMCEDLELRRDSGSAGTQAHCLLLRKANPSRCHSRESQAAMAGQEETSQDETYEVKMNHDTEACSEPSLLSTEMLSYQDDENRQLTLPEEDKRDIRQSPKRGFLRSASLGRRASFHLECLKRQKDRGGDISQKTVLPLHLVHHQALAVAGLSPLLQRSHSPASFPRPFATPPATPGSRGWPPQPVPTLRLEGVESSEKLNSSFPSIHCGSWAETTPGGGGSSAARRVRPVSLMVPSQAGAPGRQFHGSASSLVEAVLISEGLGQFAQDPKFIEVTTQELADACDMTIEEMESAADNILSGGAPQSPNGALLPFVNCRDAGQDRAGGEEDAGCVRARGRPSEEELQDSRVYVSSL

Usually inhibition stands for how much of the control response was suppressed. In the case of `CS(=O)(=O)c1cccc(S(=O)(=O)N(C2CC2)C2CCN(C(=O)c3cc(F)ccc3S(C)(=O)=O)CC2)c1`, the inhibition in data set [1] is 0%.
As a reminder, the pIC50 is −log10 of the IC50, conventionally taken in molar units. In the case of `COC(=O)c1cccc(C(=O)N2CCC(N(C3CC3)S(=O)(=O)c3cccc(C(F)(F)F)c3)CC2)c1`, at 10 µM the inhibition on hERG [2] was 66%. At hERG [3], the inhibition at 1 µM was 2.4%. Moreover, the pIC50 in [4] was 6.42.
Consider `CS(=O)(=O)c1ccc(C(=O)N2CCC(N(C3CC3)S(=O)(=O)c3cccc(C(F)(F)F)c3)CC2)cc1`, for which the inhibition in data set [1] is 52%.
With `NC(=O)c1ccc(C(=O)N2CCC(N(C3CC3)S(=O)(=O)c3cccc(C(F)(F)F)c3)CC2)cc1`, on Cav1.2 [5], the inhibition at 3 µM was determined as 0%. For the same compound, the inhibition at 1 µM at Cav1.2 [6] was determined as 0%. Moreover, the inhibition in [1] came out at 12%.
On to `CS(=O)(=O)c1ccc(F)cc1C(=O)N1CCC(N(C2CC2)S(=O)(=O)c2ccc(OC(F)(F)F)cc2)CC1`, for which the inhibition in [1] was 0%.
Consider `NCC1(CC(=O)O)CCCCC1` [GABAPENTIN], for which the Activity in the data set on Mus musculus [7] came to 48%; with Mus musculus [8] it was 71%.
Consider `CS(=O)(=O)c1ccc(F)cc1C(=O)N1CCC(N(C2CC2)S(=O)(=O)c2cccc(OC(F)(F)F)c2)CC1`, for which the pIC50 in [4] was 5.96.
Take `CN(C)c1cccc(C(=O)N2CCC(N(C3CC3)S(=O)(=O)c3cccc(C(F)(F)F)c3)CC2)c1`: the inhibition at 3 µM at Cav1.2 [5] was found to be 63%. Moreover, the inhibition at 1 µM at Cav1.2 [6] came out at 40%; at hERG [3], 0%. This compound also returned an inhibition at 10 µM on hERG [2] of 51%. The pIC50 in data set [4] is 6.62.
For `O=C(c1ccc(OC(F)(F)F)cc1)N1CCC(N(C2CC2)S(=O)(=O)c2cccc(C(F)(F)F)c2)CC1`, in that order: 88%, 73%, 0%, 77% and 6.52.
For `NS(=O)(=O)c1cccc(C(F)(F)F)c1`, the concentration at 3.5 h in data set [9] was determined as 35.6 µM. In addition, the Activity in the data set with Rattus norvegicus [10] amounted to 36%; in the data set on Rattus norvegicus [11], 27%; with Rattus norvegicus [12], 44%; in the data set with Rattus norvegicus [13] it was 53%.
As for `O=C(c1ccccc1)N1CCC(N(C2CC2)S(=O)(=O)c2cccc(C(F)(F)F)c2)CC1`, the inhibition in data set [1] amounted to 42%.
Usually half-life stands for the time needed for the level to fall by half in the phase considered. Usually bioavailability stands for the share of a dose that reaches the circulation, judged against a reference dose that is usually intravenous. Low values mean poor availability, high ones good availability. Take `O=C(c1ccccc1OC(F)(F)F)N1CCC(N(C2CC2)S(=O)(=O)c2cccc(C(F)(F)F)c2)CC1`: the Activity with Rattus norvegicus [14] came to 17%; in the data set on Rattus norvegicus [15] it was 23%. In data set [16], this compound showed a half-life of 1.6 h. Moreover, the clearance in data set [17] is 65 mL/min/kg. Also, the AUC/dose with Rattus norvegicus [18] was 0.23 µM·kg·h/mg. Besides, the bioavailability in data set [19] came out at 47%. In addition, the remaining at 1 h, 1 µM was found to be 21% in data set [20] and 1% in data set [21]. The same compound gave an inhibition at 10 µM on hERG [2] of 75%. The compound also registered an inhibition at 1 µM at hERG [3] of 21%. For the same compound, the pIC50 in [4] was 6.92.
On to `CS(=O)(=O)c1ccc(F)cc1C(=O)N1CCC(N(C2CC2)S(=O)(=O)c2ccc(C(F)(F)F)cc2)CC1`, for which the inhibition in data set [1] came out at 1%.
